Laboratory results as given in ChEMBL document CHEMBL1130978, “Discovery of FR115092: a novel antinephritic agent” (1998).

system: Mus musculus; assay: Inhibition of proteinuria in the graft-versus-host disease mice following 100 mg/kg p.o. administration.; format: functional; conditions: route oral
In short: (§1)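 Chronic GVHD induced in 6-week-old female ([…] x DBA/2)F1 mice by two injections of DBA/2 spleen cells (5 x 10^7 cells each), given 5 days apart. Oral dosing once daily for 8 weeks, starting 3 days after the second injection. Urinary albumin measured after the last dose by single radial immunodiffusion with rabbit anti-mouse serum albumin antiserum. Ten mice per group. Value reported as % inhibition of proteinuria.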

Compound | inhibition in vivo at 100 mg/kg [%]
Nc1ccc([S+]([O-])c2ncccn2)cc1 (stereo not given) | 99
Cc1cc(C(=O)c2ccc(N)cc2)cc(C)c1N | 99
Nc1ccc(C(=O)c2ccncc2)cc1 | 89
Nc1ncc(Sc2ccccn2)s1 | 90
Cc1cc(C(=O)c2ccc(N)cc2)ccc1N | 100
Nc1ccc(Sc2ccc(N)cc2)cc1 [4,4'-THIODIANILINE] | 70
Nc1ccc(NC(=O)c2ccc(N)cc2)cc1 | < 50
Nc1ccc(C(=O)c2ccc(N)cc2)cc1 | 95
Nc1ccc([S+]([O-])c2ccc(N)cc2)cc1 | 95
Nc1ccc(C(=O)c2cccc(N)c2)cc1 | < 50
Nc1ccc([S+]([O-])c2cnc(N)s2)cc1 (stereo not given) | 79
Nc1ncc([S+]([O-])c2ccccn2)s1 (stereo not given) | 98
Nc1ccc(NS(=O)(=O)c2ccc(N)cc2)cc1 | 54
NC(=O)Nc1ccc(C(=O)c2ccc(N)cc2)cc1 | < 50
Cn1ccnc1[S+]([O-])c1ccc(N)cc1 (stereo not given) | < 50
Nc1ccc(Oc2ccc(N)cc2)cc1 | 93
CS(=O)(=O)Nc1ccc(C(=O)c2ccc(N)cc2)cc1 | < 50
Nc1ccc(S(=O)(=O)c2ccc(N)cc2)cc1 [DAPSONE] | 95
Nc1ncc(S(=O)(=O)c2ccccn2)s1 | 92

system: Mus musculus; assay: Compound was tested for the inhibition of proteinuria in the graft-versus-host disease (GVHD) in mice at 100 mg/kg p.o.; 8/10 mice died; format: functional; conditions: route oral

Compound | inhibition in vivo at 100 mg/kg [%]
Nc1ncc([S+]([O-])c2ccncc2)s1 (stereo not given) | 100

system: Mus musculus; assay: Compound was tested for the inhibition of proteinuria in the graft-versus-host disease (GVHD) in mice at 100 mg/kg p.o.; 9/10 mice died; format: functional; conditions: route oral

Compound | inhibition in vivo at 100 mg/kg [%]
Nc1ccc([S+]([O-])c2ccncc2)cc1 (stereo not given) | < 50

system: Mus musculus; assay: Antinephritic activity on chronic graft-versus-host disease (GVHD) in mice at 32 mg/kg p.o.; format: functional; conditions: route oral; in short: as §1

Compound | inhibition in vivo at 32 mg/kg [%]
Nc1ccc(S(=O)(=O)c2ccc(N)cc2)cc1 [DAPSONE] | < 50
Nc1ncc(S(=O)(=O)c2ccccn2)s1 | 29

system: Mus musculus; assay: Antinephritic activity on chronic graft-versus-host disease (GVHD) in mice at 10 mg/kg p.o.; format: functional; conditions: route oral; in short: as §1

Compound | inhibition in vivo at 10 mg/kg [%]
Nc1ccc(S(=O)(=O)c2ccc(N)cc2)cc1 [DAPSONE] | < 50
Nc1ncc(S(=O)(=O)c2ccccn2)s1 | 63
